Source: ChEMBL document CHEMBL5058577, “EUbOPEN Chemogenomics Library 2 (Multiplex)” (2022)

Test system: HEK-293T
Assay: Multiplex assay against HEK293T
Format: toxicity, cell-based
Details: human
How it was run: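 At seeding, live cells were stained with Hoechst33342, BioTracker Green Microtubule Cytoskeleton Dye, MitoTracker Red and Annexin V Alexa Fluor 680. After compound addition they were imaged on a CQ1 microscope at 37°C and 5% CO2, and CellPathfinder machine-learning gating sorted them into Hoechst high-intensity objects or normal cells, with normal cells further split into healthy, pyknosed or fragmented nuclei and pyknosed cells into mitotic or apoptotic. Tubulin, mitochondrial-mass and membrane-permeability phenotypes are given as per cents of cells with healthy nuclei.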

[1] = 12 h, 1 µM, compound concentration 1 uM, replicate 1
[2] = 12 h, 1 µM, compound concentration 1 uM, replicate 2
[3] = 12 h, 10 µM, compound concentration 10 uM, replicate 1
[4] = 12 h, 10 µM, compound concentration 10 uM, replicate 2
[5] = 24 h, 1 µM, compound concentration 1 uM, replicate 1
[6] = 24 h, 1 µM, compound concentration 1 uM, replicate 2
[7] = 24 h, 10 µM, compound concentration 10 uM, replicate 1
[8] = 24 h, 10 µM, compound concentration 10 uM, replicate 2
[9] = 48 h, 1 µM, compound concentration 1 uM, replicate 1
[10] = 48 h, 1 µM, compound concentration 1 uM, replicate 2
[11] = 48 h, 10 µM, compound concentration 10 uM, replicate 1
[12] = 48 h, 10 µM, compound concentration 10 uM, replicate 2

Cc1sc2c(c1C)C(c1ccc(Cl)cc1)=N[C@@H](CC(=O)NCCCCCCCCNC(=O)COc1cccc3c1C(=O)N(C1CCC(=O)NC1=O)C3=O)c1nnc(C)n1-2 (stereo not given in full)
Population Apoptotic (%) [1]: 66% | Population Fragmented Nuclei (%) [1]: 5% | Population Healthy Nuclei (%) [1]: 55% | Population Hoechst High Intensity Objects (%) [1]: 9% | Population Membrane Permeable-Phenotype (%) [1]: 0% | Population Mitochondria Different-Phenotype (%) [1]: 73% | Population Mitotic Cells (%) [1]: 33% | Population Normal (%) [1]: 90% | Population Pyknosed Nuclei (%) [1]: 39% | Population Tubulin-Different-Phenotype (%) [1]: 49% | Total Cell Count [1]: 175 | Population Apoptotic (%) [2]: 62% | Population Fragmented Nuclei (%) [2]: 6% | Population Healthy Nuclei (%) [2]: 69% | Population Hoechst High Intensity Objects (%) [2]: 30% | Population Mitochondria Different-Phenotype (%) [2]: 91% | Population Mitotic Cells (%) [2]: 37% | Population Normal (%) [2]: 69% | Population Pyknosed Nuclei (%) [2]: 24% | Population Tubulin-Different-Phenotype (%) [2]: 59% | Total Cell Count [2]: 205 | Population Apoptotic (%) [3]: 60% | Population Fragmented Nuclei (%) [3]: 9% | Population Healthy Nuclei (%) [3]: 67% | Population Hoechst High Intensity Objects (%) [3]: 14% | Population Membrane Permeable-Phenotype (%) [3]: 0% | Population Mitochondria Different-Phenotype (%) [3]: 75% | Population Mitotic Cells (%) [3]: 39% | Population Normal (%) [3]: 85% | Population Pyknosed Nuclei (%) [3]: 23% | Population Tubulin-Different-Phenotype (%) [3]: 23% | Total Cell Count [3]: 363 | Population Apoptotic (%) [4]: 53% | Population Fragmented Nuclei (%) [4]: 8% | Population Healthy Nuclei (%) [4]: 66% | Population Hoechst High Intensity Objects (%) [4]: 37% | Population Mitochondria Different-Phenotype (%) [4]: 87% | Population Mitotic Cells (%) [4]: 46% | Population Normal (%) [4]: 62% | Population Pyknosed Nuclei (%) [4]: 24% | Population Tubulin-Different-Phenotype (%) [4]: 39% | Total Cell Count [4]: 315 | Population Apoptotic (%) [5]: 51% | Population Fragmented Nuclei (%) [5]: 7% | Population Healthy Nuclei (%) [5]: 61% | Population Hoechst High Intensity Objects (%) [5]: 6% | Population Membrane Permeable-Phenotype (%) [5]: 0% | Population Mitochondria Different-Phenotype (%) [5]: 58% | Population Mitotic Cells (%) [5]: 48% | Population Normal (%) [5]: 93% | Population Pyknosed Nuclei (%) [5]: 31% | Population Tubulin-Different-Phenotype (%) [5]: 22% | Total Cell Count [5]: 261 | Population Apoptotic (%) [6]: 67% | Population Fragmented Nuclei (%) [6]: 6% | Population Healthy Nuclei (%) [6]: 70% | Population Hoechst High Intensity Objects (%) [6]: 30% | Population Mitochondria Different-Phenotype (%) [6]: 83% | Population Mitotic Cells (%) [6]: 32% | Population Normal (%) [6]: 69% | Population Pyknosed Nuclei (%) [6]: 23% | Population Tubulin-Different-Phenotype (%) [6]: 31% | Total Cell Count [6]: 231 | Population Apoptotic (%) [7]: 52% | Population Fragmented Nuclei (%) [7]: 11% | Population Healthy Nuclei (%) [7]: 64% | Population Hoechst High Intensity Objects (%) [7]: 12% | Population Membrane Permeable-Phenotype (%) [7]: 0% | Population Mitochondria Different-Phenotype (%) [7]: 64% | Population Mitotic Cells (%) [7]: 47% | Population Normal (%) [7]: 87% | Population Pyknosed Nuclei (%) [7]: 24% | Population Tubulin-Different-Phenotype (%) [7]: 19% | Total Cell Count [7]: 397 | Population Apoptotic (%) [8]: 57% | Population Fragmented Nuclei (%) [8]: 9% | Population Healthy Nuclei (%) [8]: 60% | Population Hoechst High Intensity Objects (%) [8]: 39% | Population Mitochondria Different-Phenotype (%) [8]: 86% | Population Mitotic Cells (%) [8]: 42% | Population Normal (%) [8]: 60% | Population Pyknosed Nuclei (%) [8]: 30% | Total Cell Count [8]: 346 | Population Apoptotic (%) [9]: 55% | Population Fragmented Nuclei (%) [9]: 7% | Population Healthy Nuclei (%) [9]: 58% | Population Hoechst High Intensity Objects (%) [9]: 2% | Population Membrane Permeable-Phenotype (%) [9]: 0% | Population Mitochondria Different-Phenotype (%) [9]: 56% | Population Mitotic Cells (%) [9]: 44% | Population Normal (%) [9]: 97% | Population Pyknosed Nuclei (%) [9]: 33% | Population Tubulin-Different-Phenotype (%) [9]: 30% | Total Cell Count [9]: 284 | Population Apoptotic (%) [10]: 67% | Population Fragmented Nuclei (%) [10]: 9% | Population Healthy Nuclei (%) [10]: 65% | Population Hoechst High Intensity Objects (%) [10]: 15% | Population Mitochondria Different-Phenotype (%) [10]: 78% | Population Mitotic Cells (%) [10]: 32% | Population Normal (%) [10]: 84% | Population Pyknosed Nuclei (%) [10]: 25% | Population Tubulin-Different-Phenotype (%) [10]: 42% | Total Cell Count [10]: 289 | Population Apoptotic (%) [11]: 48% | Population Fragmented Nuclei (%) [11]: 9% | Population Healthy Nuclei (%) [11]: 55% | Population Hoechst High Intensity Objects (%) [11]: 14% | Population Membrane Permeable-Phenotype (%) [11]: 0% | Population Mitochondria Different-Phenotype (%) [11]: 51% | Population Mitotic Cells (%) [11]: 51% | Population Normal (%) [11]: 85% | Population Pyknosed Nuclei (%) [11]: 35% | Population Tubulin-Different-Phenotype (%) [11]: 17% | Total Cell Count [11]: 403 | Population Apoptotic (%) [12]: 65% | Population Fragmented Nuclei (%) [12]: 15% | Population Healthy Nuclei (%) [12]: 52% | Population Hoechst High Intensity Objects (%) [12]: 31% | Population Mitochondria Different-Phenotype (%) [12]: 76% | Population Mitotic Cells (%) [12]: 34% | Population Normal (%) [12]: 69% | Population Pyknosed Nuclei (%) [12]: 31% | Population Tubulin-Different-Phenotype (%) [12]: 31% | Total Cell Count [12]: 300
